Results gathered from unrelated publications.
Lines come from different studies, so protocols differ.
Method: competition with immobilised ligand
JAK3 JH1: Tyrosine-protein kinase JAK3, JH1 (JAK3, Homo sapiens, UniProt P52333)
JAK3: Tyrosine-protein kinase JAK3 (JAK3, Homo sapiens, UniProt P52333)

N#CC1(c2ccccn2)CCN(Cc2cc(C(=O)N3CCCC3)c(=O)n3ccccc23)CC1
remaining binding (JAK3 JH1; cell-free assay; 1 µM): 100%

C[C@@H]1CN(c2ccc3ncc(-c4ccc5[nH]nc(C6CC6)c5c4)n3n2)C[C@H](C)O1
remaining binding (JAK3; binding; 0.5 µM): 11%

COc1ncc2cc3ccccc3nc2c1C#N
remaining binding (JAK3 JH1; cell-free assay; 5 µM): 63%

COc1ccc2cc(OCC3(C(=O)O)CN(C(=O)c4ccc(F)cc4)C3)ccc2c1
remaining binding (JAK3 JH1; cell-free assay; 1 µM): 100%

CC(C)(C)c1ccc(-c2nc(CBr)nn2-c2cccc(O)c2)cc1
remaining binding (JAK3; cell-free assay; 10 µM): 65%

C[C@@H](c1ccc(-n2cnc3c(N)ncnc32)cc1)N1CCc2nn(C)c(Cc3ccccc3)c2C1=O
remaining binding (JAK3 JH1; binding; 0.1 µM): 96%

C[C@@]1(Cc2ccc(C#N)cc2)C(=O)N(c2cc(Cl)cc(Cl)c2)c2ncc(C(=O)NC3(c4nc(C5CCC5)no4)CC3)n21
remaining binding (JAK3 JH1; cell-free assay; 1 µM): 100%

CN(C)c1nccc(-c2cnn3ncccc23)n1
remaining binding (JAK3 JH1; cell-free assay; 1 µM): 0%

O=C(NCc1ncc(C(F)(F)F)cc1Cl)c1ccc2c(c1)C1(CCS(=O)(=O)CC1)[C@H](C1CC1)N2S(=O)(=O)c1ccc(F)cc1
remaining binding (JAK3 JH1; cell-free assay; 1 µM): 79%

O=C(c1ccc(Nc2ncc(Cl)c(-c3ccc(Cl)s3)n2)cc1)N1CCC(N2CCCC2)CC1
remaining binding (JAK3 JH1; binding; 1 µM): 0.3%

N#Cc1ccccc1CSc1nnc2c(n1)[nH]c1ccccc12
remaining binding (JAK3 JH1; binding; 10 µM): 93%

CC1CCCN1c1nccc(-c2cnn3ncccc23)n1 (stereo not shown)
remaining binding (JAK3 JH1; cell-free assay; 1 µM): 97%

O=C(NCCCN1CCOCC1)c1ccc(Nc2nccc(-c3cc4ccccc4s3)n2)cc1
remaining binding (JAK3 JH1; binding; 1 µM): 6.4%

O=S(=O)(NC1CCC(c2cc(F)ccc2F)(S(=O)(=O)c2ccc(Cl)cc2)CC1)C(F)(F)F (stereo not shown)
remaining binding (JAK3 JH1; cell-free assay; 1 µM): 100%

COc1cnc(Nc2cccc(S(N)(=O)=O)c2)nc1N1CCN(c2ccccc2)CC1
remaining binding (JAK3 JH1; binding; 1 µM): 42%

O=C(NCCCN1CCOCC1)c1ccc(Nc2ncc(Cl)c(-c3ccc(Cl)s3)n2)cc1
remaining binding (JAK3 JH1; binding; 1 µM): 0.8%

Cc1cnn2ncc(-c3ccnc(N(C)C)n3)c2c1
remaining binding (JAK3 JH1; cell-free assay; 1 µM): 91%

O=C(Nc1cccnn1)N1CCC(=Cc2cccc(Oc3ccc(C(F)(F)F)cn3)c2)CC1
remaining binding (JAK3 JH1; cell-free assay; 1 µM): 100%

O=C(NCC1CCOCC1)c1n[nH]cc1NC(=O)c1c(F)cccc1F
remaining binding (JAK3 JH1; binding; 1 µM): 91%

NS(=O)(=O)c1cc(NC(=O)C2(c3ccccc3Cl)CC2)ccc1Oc1cccc(Cl)c1
remaining binding (JAK3 JH1; cell-free assay; 1 µM): 64%

CN(CCCC(F)(F)F)c1nccc(-c2cnn3ncccc23)n1
remaining binding (JAK3 JH1; cell-free assay; 1 µM): 71%

CCN1CCN(Cc2ccc(C(=O)Nc3ccc(C)c(Oc4ccc5c(c4)CC(=O)N5)c3)cc2C(F)(F)F)CC1
remaining binding (JAK3 JH1; binding; 1 µM): 97%
